Reference: ChEMBL document CHEMBL1145100, “Structure-activity relationship of imidazo[1,2-a]pyridines as ligands for detecting beta-amyloid plaques in the brain” (J Med Chem, 2003)

Target: Amyloid-beta precursor protein (Homo sapiens, UniProt P05067)
Test: Inhibition constant against [125I]-7 (TZDM) binding to Amyloid beta 1-40 aggregates
Method in brief: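 Abeta40 peptide aggregated at 0.5 mg/mL in pH 7.4 buffer (10 mM sodium phosphate, 1 mM EDTA), 37 °C for 36-42 h with shaking. Competition in 1 mL of 40% EtOH: fibrils 10-50 nM final, radiotracer 0.05 nM, inhibitors 10^-5 to 10^-10 M. Nonspecific binding with 2 µM thioflavin-T. Incubated 3 h at room temperature, then GF/B filtration with 10% ethanol washes and gamma counting. Ki from nonlinear regression.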

Sequence of Amyloid-beta precursor protein (P05067 whole entry): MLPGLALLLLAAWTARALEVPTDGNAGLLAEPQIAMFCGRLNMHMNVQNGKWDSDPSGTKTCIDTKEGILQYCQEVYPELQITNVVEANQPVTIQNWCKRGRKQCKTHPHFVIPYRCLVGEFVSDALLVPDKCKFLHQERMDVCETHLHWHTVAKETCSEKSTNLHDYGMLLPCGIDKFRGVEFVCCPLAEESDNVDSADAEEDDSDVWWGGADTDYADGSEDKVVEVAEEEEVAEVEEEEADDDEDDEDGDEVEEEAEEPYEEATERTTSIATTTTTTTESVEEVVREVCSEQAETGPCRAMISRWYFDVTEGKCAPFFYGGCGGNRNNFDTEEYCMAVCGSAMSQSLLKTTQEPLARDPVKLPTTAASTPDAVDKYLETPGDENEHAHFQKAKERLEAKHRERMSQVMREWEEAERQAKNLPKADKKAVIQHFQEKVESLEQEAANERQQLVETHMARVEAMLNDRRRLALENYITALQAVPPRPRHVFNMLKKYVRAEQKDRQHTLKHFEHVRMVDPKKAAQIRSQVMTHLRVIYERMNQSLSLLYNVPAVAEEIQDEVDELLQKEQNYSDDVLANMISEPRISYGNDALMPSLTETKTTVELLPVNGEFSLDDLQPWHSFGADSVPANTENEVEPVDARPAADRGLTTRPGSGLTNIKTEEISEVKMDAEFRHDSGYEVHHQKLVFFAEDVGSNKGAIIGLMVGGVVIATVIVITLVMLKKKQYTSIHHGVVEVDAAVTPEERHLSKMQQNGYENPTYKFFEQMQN

For `CN(C)c1ccc(-c2nc3ccccn3c2I)cc1`, which Ki is on record?
The Ki was > 2 µM.
